What all share (assay type): functional
Experiment [1] concerns Haemophilus influenzae. As to the kind of experiment: Antibacterial activity against Haemophilus influenzae type b ATCC 49247 incubated for 24 hrs by M7-A9 microdilution method. The note with it: type b ATCC 49247, 24 h. An outline of the steps: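 CLSI M7-A9 broth microdilution against H. influenzae ATCC 49247. Compounds held as 2 mg/mL DMSO stocks, diluted 2-fold in Mueller–Hinton broth across 50 to 0.1 μg/mL. Wells received inoculum standardized to 0.5 McFarland and were run in triplicate. After 24 h at 37 °C, MIC taken as the lowest concentration preventing visible turbidity. Ciprofloxacin served as positive control.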

Experiment [2] concerns Haemophilus influenzae. As to the kind of experiment: Ratio of MBC to MIC for Haemophilus influenzae type b ATCC 49247 by M7-A9 microdilution method.
For experiment [3], the system named is Haemophilus influenzae. As to the kind of experiment: Bactericidal activity against Haemophilus influenzae type b ATCC 49247 incubated for 24 hrs followed by transferring to freshly prepared broth medium and measured after 24 hrs by M7-A9 microdilution method. The conditions noted are these: type b ATCC 49247, 24 h.

≈ marks a conversion by molar mass, not a printed value.

In the experiment with Haemophilus influenzae [1], `C/C=C1/CO[C@H](O)[C@H]2C(=O)N3CCc4c([nH]c5ccccc45)[C@@H]3C[C@@H]12` showed an MIC of 4.7 µg/mL (≈ 13.9 µM). Further, the Ratio with Haemophilus influenzae [2] is given as 2.7. This compound also registered an MBC with Haemophilus influenzae [3] of 12.5 µg/mL (≈ 36.9 µM).
As for `CC(O)c1coc2c(=O)n3c(cc12)-c1[nH]c2ccccc2c1CC3` (centres undefined), the MIC against Haemophilus influenzae [1] stood at 25 µg/mL (≈ 78 µM). For the same compound, in the experiment on Haemophilus influenzae [2], the Ratio came to 2. Further, in the experiment on Haemophilus influenzae [3], the MBC was found to be 50 µg/mL (≈ 156 µM).
For `C/C=C1/COC(=O)[C@H]2C(=O)N3CCc4c([nH]c5ccccc45)[C@@H]3C[C@@H]12` the same measures were 4.7 µg/mL (≈ 14 µM), 2.7 and 12.5 µg/mL (≈ 37.2 µM).
The like results for `C[C@@H]1CC[C@]2(C(=O)O)CC[C@]3(C)C(=CC[C@@H]4[C@@]5(C)CC[C@H](O)C(C)(C)[C@@H]5CC[C@]43C)[C@@H]2[C@]1(C)O` [POMOLIC ACID] were, in that order, 18.8 µg/mL (≈ 39.8 µM), 2.7 and 50 µg/mL (≈ 106 µM).
In the case of `CC1(C)CC[C@]2(C(=O)O)CC[C@]3(C)C(=CC[C@@H]4[C@@]5(C)CC[C@H](O)[C@@](C)(CO)[C@@H]5[C@H](O)C[C@]43C)[C@@H]2[C@@H]1O`, the MIC with Haemophilus influenzae [1] was 18.8 µg/mL (≈ 37.2 µM). In the experiment with Haemophilus influenzae [2], the Ratio is reported as 2.7. This compound also had an MBC in the experiment with Haemophilus influenzae [3] of 50 µg/mL (≈ 99.1 µM).
The like results for `CC1(C)CC[C@]2(C(=O)O)CC[C@]3(C)C(=CC[C@@H]4[C@@]5(C)CC[C@H](O)[C@@](C)(CO)[C@@H]5[C@H](O)C[C@]43C)[C@@H]2C1` were, in that order, 18.8 µg/mL (≈ 38.5 µM), 2.7 and 50 µg/mL (≈ 102 µM).
The like results for `C[C@@H]1CC[C@]2(C(=O)O)CC[C@]3(C)C(=CC[C@@H]4[C@@]5(C)CC[C@@H]6OC([C@H]7[C@@H]8C[C@H]9c%10[nH]c%11ccccc%11c%10CCN9C(=O)C8=CO[C@@H]7C)OC[C@]6(CO)[C@@H]5CC[C@]43C)[C@@H]2[C@]1(C)O` (some centres undefined) were, in that order, 25 µg/mL (≈ 30.4 µM), 2 and 50 µg/mL (≈ 60.7 µM).
For `O=C(O)c1cn(C2CC2)c2cc(N3CCNCC3)c(F)cc2c1=O` [CIPROFLOXACIN] the same measures were 1.6 µg/mL (≈ 4.83 µM), 1 and 1.6 µg/mL (≈ 4.83 µM).
As to `C/C=C(/C=O)c1cc2n(c(=O)c1O)CCc1c-2[nH]c2ccccc12`, the MIC against Haemophilus influenzae [1] worked out at 50 µg/mL (≈ 156 µM). In the experiment on Haemophilus influenzae [2], the Ratio is more than 1. Also, the MBC against Haemophilus influenzae [3] was more than 50 µg/mL.
With `C[C@H]1[C@H](C)CC[C@]2(C(=O)O)CC[C@]3(C(=O)O)C(=CC[C@@H]4[C@@]5(C)CCC(=O)C(C)(C)[C@@H]5CC[C@]43C)[C@H]12`, in the experiment on Haemophilus influenzae [1], the MIC amounted to 18.8 µg/mL (≈ 38.8 µM). In addition, the Ratio with Haemophilus influenzae [2] was 2.7. The compound also had an MBC in the experiment with Haemophilus influenzae [3] of 50 µg/mL (≈ 103 µM).
The like results for `COC(OC)[C@H]1[C@@H]2C[C@H]3c4[nH]c5ccccc5c4CCN3C(=O)C2=CO[C@@H]1C` were, in that order, 50 µg/mL (≈ 131 µM), more than 1 and more than 50 µg/mL.
The like results for `C[C@H]1OC=C2C(=O)N3CCc4c([nH]c5ccccc45)[C@@H]3C[C@H]2[C@@H]1C=O` were, in that order, 3.1 µg/mL (≈ 9.22 µM), 4 and 12.5 µg/mL (≈ 37.2 µM).
The like results for `C[C@H]1[C@H](C)CC[C@]2(C(=O)O)CC[C@]3(C(=O)O)C(=CC[C@@H]4[C@@]5(C)CC[C@H](O)C(C)(C)[C@@H]5CC[C@]43C)[C@H]12` were, in that order, 25 µg/mL (≈ 51.4 µM), more than 2 and more than 50 µg/mL.

(Values after ChEMBL document CHEMBL4414555, “Constituents from Nauclea latifolia with Anti-Haemophilus influenzae Type b Inhibitory Activities” (2019).)
